Reference: article PMC3880621 (Journal of medicinal chemistry, 2013)

Legend:
[1] = format: physicochemical; settings: for rate of decomposition of NONO-salicylate derivatives: spontaneous, pH not printed at the place
[2] = Guinea pig serum; format: in vitro ADME; settings: pH 7.4, 37°C; for first-order rate constant k2 of loss of 241 nm peak: 2% guinea pig serum, second, slow process
Outline: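 Test compound added from a 1000× DMSO stock to 50 μM DTPA in Ca/Mg-free DPBS, pH 7.4, with 2% guinea pig serum at 37°C; blank was buffer plus serum. UV spectra taken every second for 600 s, then every 60–120 s; total scan 2500 s to 62 h. Rate constants from fitting A = ΔAe^(−kt) + A∞.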

[3] = Stomach ulcerogenicity; format: in vivo, Sprague-Dawley rats; settings: rats; for ulcer index: 1.38 mmol/kg p.o., 6 h post-administration; for ulcerogenicity compared to control: 1.38 mmol/kg
Outline: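 Sprague-Dawley rats fasted 24 h with water available, then dosed orally at 1.38 mmol/kg suspended in 1.2 mL 1% methylcellulose; controls received vehicle. Killed by CO2 at 6 h; stomachs removed onto ice and lesions inspected under a magnifier, scored by size. Ulcer index = summed ulcer length per stomach, averaged over the animals in the group.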

[4] = test system: HUVECs; experiment: MTT cell viability assay, HUVECs; format: cell-based, human; settings: 48 h, 25-100 μM, n = 1
Outline: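 HUVECs kept in endothelial growth medium at 37°C, 5% CO2, 80% humidity. Seeded at 8,000–10,000 per well, grown overnight, then treated 48 h across a concentration range (prodrugs 0–200 μM). MTT (2 mg/mL solution) added for 1 h at 37°C; medium removed, formazan dissolved in DMSO, absorbance read at 550 nm. One experiment, at least triplicate wells.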

[5] = Fetal bovine serum induced hydrolysis, followed spectrophotometrically; format: in vitro ADME; settings: pH 7.4, 37°C, n = 1
[6] = test system: COX-2; experiment: PGE2 levels in A549 cells; format: cell-based, human; settings: 25 and 50 μM, 24 h
Outline: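 A549 cells grown in RPMI 1640 with 10% FBS and penicillin/streptomycin. Seeded at 50,000 per well, grown 12 h, then given test compound at 25 or 50 μM (0.1% DMSO) for 24 h at 37°C. Supernatant PGE2 measured by competitive EIA (AChE tracer plus monoclonal antibody, overnight at 4°C), developed with Ellman's reagent, absorbance at […]. Triplicate.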

[7] = target: GAPDH (Homo sapiens, UniProt P04406); experiment: GAPDH activity in A549 cells; format: cell-based; settings: 100 μM, 1 h
Outline: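 A549 cells, seeded at 30,000 per well and grown overnight, exposed to test compound at 100 μM for 1 h at 37°C. Cells lysed in kit lysis buffer for 20 min at 4°C. Lysate mixed with kit mastermix; fluorescence read at 570 nm with excitation at 540 nm. Triplicate; mean ± SD; one-way ANOVA versus untreated control.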

[8] = test system: isolated murine ventricular myocytes; format: cell-based, mouse; settings: 500 μM
[9] = test system: various cancer cells lines; settings: read-out: IC50 (cytotoxicity); cited from earlier work
[10] = pH 7.4, PBS with 50 μM DTPA, 37°C

Chain of GAPDH (P04406 whole entry): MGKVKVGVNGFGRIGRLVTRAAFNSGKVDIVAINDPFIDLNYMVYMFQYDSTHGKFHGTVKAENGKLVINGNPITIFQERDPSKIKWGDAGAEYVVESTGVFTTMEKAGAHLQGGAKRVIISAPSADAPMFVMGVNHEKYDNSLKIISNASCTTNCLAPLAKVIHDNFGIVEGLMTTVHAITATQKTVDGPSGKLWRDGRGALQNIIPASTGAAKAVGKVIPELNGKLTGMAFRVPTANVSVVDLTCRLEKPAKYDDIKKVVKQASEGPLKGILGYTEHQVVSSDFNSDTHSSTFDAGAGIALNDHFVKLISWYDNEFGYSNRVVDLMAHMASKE

Structure (SMILES)	first-order rate constant of decomposition at 241 nm [1, 10]	first-order rate constant k2 of loss of 241 nm peak [2]	ulcer index [3]	ulcerogenicity compared to control [3]	effect on viability of HUVECs [4]	rate of decomposition of NONO-salicylate derivatives [1]	rate constant of hydrolysis/decomposition at pH 10 ([1]; pH 10, 37°C)	other results
CCN(CC)/[N+]([O-])=N/OCOC(=O)c1ccccc1OC(C)=O [DEA/NO-aspirin, O^2-(Acetylsalicyloyloxymethyl)-1-(N,N-diethylamino)-diazen-1-ium-1,2-diolate]	5.3e-06 s⁻¹	(1.1 ± 0.6) × 10^−3 s^−1	0	not significantly increased compared to control	no effect on viability up to 100 μM			rate constant of initial growth near 250 nm (production of DEA/NO) ([1]; pH 10, 37°C): (4.5 ± 0.6) × 10^−5 s^−1
CCN(CC)/[N+]([O-])=N/OCOC(=O)c1ccccc1O [DEA/NO-salicylate, O^2-(2-hydroxybenzoyloxymethyl)-1-(N,N-diethylamino)-diazen-1-ium-1,2-diolate]						3.1e-05 s⁻¹		
CC(C)N/[N+]([O-])=N/[O-].[Na+] [IPA/NO, sodium 1-(N-isopropylamino)diazen-1-ium-1,2-diolate, reference compound]							4.1 × 10^−4 s^−1	
CC(=O)Oc1ccccc1C(=O)OCO/N=[N+](\[O-])NC(C)C [IPA/NO-aspirin, O^2-(Acetylsalicyloyloxymethyl)-1-(N-isopropylamino)-diazen-1-ium-1,2-diolate]	(2.6 ± 0.2) × 10^−5 s^−1	(6.5 ± 0.12) × 10^−4 s^−1		not significantly increased compared to control	no effect on viability up to 100 μM		(3.5 ± 0.8) × 10^−3 s^−1	rate constant of decomposition with FBS [5]: 2.7e-05 s⁻¹; PGE2 levels [6]: decreased most significantly; inhibition of GAPDH activity [7]: highest; change of time of half-relaxation from peak shortening ([8]; mean ± SEM): −17 ± 3%; increase in sarcomere shortening from control ([8]; n = 12, mean ± SEM): +201 ± 18%
CC(C)N/[N+]([O-])=N/OCOC(=O)c1ccccc1O [IPA/NO-salicylate, O^2-(2-hydroxybenzoyloxymethyl)-1-(N-isopropylamino)-diazen-1-ium-1,2-diolate]						7e-05 s⁻¹		
CC(=O)Oc1ccccc1C(=O)O [aspirin, acetylsalicylic acid, reference compound]			57.4 ± 3.1				(1.6 ± 0.5) × 10^−4 s^−1	first-order rate constant of spontaneous hydrolysis at 295 nm [1, 10]: 9.8e-06 s⁻¹; rate of hydrolysis in the presence of guinea pig serum ([2]; guinea pig serum): (4.7 ± 0.17) × 10^−4 s^−1; IC50 [9]: > 1000 µM
